ChEMBL document CHEMBL1125204, “Synthesis and biological activity of sinefungin analogues” (J Med Chem, 1991)
Values belong to the compound of their own block, whether it stands above or below them.

What was measured:
Leishmania donovani [1] = assay: Thymidine uptake and incorporation in Leishmania donovani promastigotes measured in the TCA insoluble material at a concentration 130 uM in the presence of sinefungin (0.026 uM).; type: functional
Summary of the method: (§1)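 Promastigotes at 5×10^8 cells/mL in DMEM/RPMI/FCS medium at 26 °C, equilibrated 3–4 h, then exposed 4 h to compound alone or with 0.026 μM sinefungin. Labelled 1 h with 2.5 μCi/mL [methyl-3H]thymidine and washed in cold PBS. Uptake taken from cold TCA-soluble fraction, incorporation from TCA-insoluble fraction. Protein measured by Lowry method.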

Leishmania donovani [2] = assay: (§2) Apparent kinetic activity measured for protein carboxyl methyltransferase in Leishmania donovani promastigotes; type: organism-based
Summary of the method: (§3)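 Cell-free extracts of L. donovani promastigotes (strain LRC L-52) assayed for S-adenosylmethionine:protein-carboxyl methyltransferase activity, with α-globulin as the methyl-accepting substrate. Kinetic constants came from Lineweaver–Burk plots and were expressed as a Ki/Km ratio. Protein was measured by the Bradford dye-binding method against a bovine serum albumin standard.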

[3] = It is the ratio of Ki value to that of Km.; type: ADME
Summary of the method: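 Ki/Km ratio for protein-carboxyl methyltransferase in cell-free promastigote extracts, α-globulin as substrate. Ki and Km read from Lineweaver–Burk plots.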

Leishmania donovani [4] = assay: Thymidine uptake and incorporation in Leishmania donovani promastigotes measured in the TCA soluble material at a concentration 130 uM in the presence of sinefungin (0.026 uM).; type: functional; summary of the method: as §1
Leishmania donovani [5] = assay: Cell growth of Leishmania donovani promastigotes measured at 24 hr of 0.26 uM sinefungin treatment before compound (130 uM) addition.; type: functional
Summary of the method: (§4)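 L. donovani LRC L-52 promastigotes, 0.5×10^6 in 500 μL, grown at 26 °C in 45% DMEM/45% RPMI 1640 (25 mM HEPES pH 7.4) with 10% heat-inactivated FCS. Compounds in water added with 0.26 μM sinefungin. Duplicate wells beside untreated cultures; hemacytometer counts; growth inhibition expressed as % of untreated.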

Leishmania donovani [6] = assay: Cell growth of Leishmania donovani promastigotes measured at 48 hr of 0.26 uM sinefungin treatment before compound (130 uM) addition.; type: functional; summary of the method: as §4
Leishmania donovani [7] = assay: Cell growth of Leishmania donovani promastigotes measured at 0h of 0.26 uM sinefungin treatment before compound (130 uM) addition.; type: functional; summary of the method: as §4
Leishmania donovani [8] = assay: Cell growth of Leishmania donovani promastigotes measured at 24 hr of 0.26 uM sinefungin treatment before compound (148 uM) addition.; type: functional; summary of the method: as §4
Leishmania donovani [9] = assay: Cell growth of Leishmania donovani promastigotes measured at 0h of 0.26 uM sinefungin treatment before compound (148 uM) addition.; type: functional; summary of the method: as §4
Leishmania donovani [10] = assay: Thymidine uptake and incorporation in Leishmania donovani promastigotes measured in the TCA soluble material at a concentration 1.25 uM in the presence of sinefungin (0.026 uM).; type: functional; summary of the method: as §1
Leishmania donovani [11] = assay: Thymidine uptake and incorporation in Leishmania donovani promastigotes measured in the TCA insoluble material at a concentration 1.25 uM in the presence of sinefungin (0.026 uM).; type: functional; summary of the method: as §1
Leishmania donovani [12] = assay: Thymidine uptake and incorporation in Leishmania donovani promastigotes measured in the TCA soluble material at a concentration 1.25 uM.; type: functional; summary of the method: as §1
Leishmania donovani [13] = assay: Thymidine uptake and incorporation in Leishmania donovani promastigotes measured in the TCA insoluble material at a concentration 1.25 uM.; type: functional; summary of the method: as §1
Leishmania donovani [14] = assay: Cell growth of Leishmania donovani promastigotes measured at 0h of 0.26 uM sinefungin treatment before compound addition.; type: functional; summary of the method: as §4
Leishmania donovani [15] = assay: Thymidine uptake and incorporation in Leishmania donovani promastigotes measured in the TCA insoluble material.; type: functional; summary of the method: as §1
Leishmania donovani [16] = assay: Thymidine uptake and incorporation in Leishmania donovani promastigotes measured in the TCA soluble material.; type: functional; summary of the method: as §1
Leishmania donovani [17] = assay: Thymidine uptake and incorporation in Leishmania donovani promastigotes measured in the TCA soluble material in the presence of sinefungin (0.026 uM).; type: functional; summary of the method: as §1
Leishmania donovani [18] = assay: Thymidine uptake and incorporation in Leishmania donovani promastigotes measured in the TCA insoluble material in the presence of sinefungin (0.026 uM).; type: functional; summary of the method: as §1
Leishmania donovani [19] = assay: Cell growth of Leishmania donovani promastigotes measured at 16h of 0.26 uM sinefungin treatment before compound (260 uM) addition.; type: functional; summary of the method: as §4
Leishmania donovani [20] = assay: Thymidine uptake and incorporation in Leishmania donovani promastigotes measured in the TCA insoluble material at a concentration 11.6 uM.; type: functional; summary of the method: as §1
Leishmania donovani [21] = assay: Cell growth of Leishmania donovani promastigotes measured at 48 hr of 0.26 uM sinefungin treatment before compound (260 uM) addition.; type: functional; summary of the method: as §4
Leishmania donovani [22] = assay: Thymidine uptake and incorporation in Leishmania donovani promastigotes measured in the TCA soluble material at a concentration 23.3 uM.; type: functional; summary of the method: as §1
Leishmania donovani [23] = assay: Cell growth of Leishmania donovani promastigotes measured at 24 hr of 0.26 uM sinefungin treatment before compound (260 uM) addition.; type: functional; summary of the method: as §4
Leishmania donovani [24] = assay: Cell growth of Leishmania donovani promastigotes measured at 0h of 0.26 uM sinefungin treatment before compound (260 uM) addition.; type: functional; summary of the method: as §4
Leishmania donovani [25] = assay: Thymidine uptake and incorporation in Leishmania donovani promastigotes measured in the TCA soluble material at a concentration 11.6 uM.; type: functional; summary of the method: as §1
Leishmania donovani [26] = assay: Thymidine uptake and incorporation in Leishmania donovani promastigotes measured in the TCA soluble material at a concentration 23.3 uM in the presence of sinefungin (0.026 uM).; type: functional; summary of the method: as §1
Leishmania donovani [27] = assay: Thymidine uptake and incorporation in Leishmania donovani promastigotes measured in the TCA insoluble material at a concentration 23.3 uM in the presence of sinefungin (0.026 uM).; type: functional; summary of the method: as §1
Leishmania donovani [28] = assay: Thymidine uptake and incorporation in Leishmania donovani promastigotes measured in the TCA insoluble material at a concentration 11.6 uM in the presence of sinefungin (0.026 uM).; type: functional; summary of the method: as §1
Leishmania donovani [29] = assay: Thymidine uptake and incorporation in Leishmania donovani promastigotes measured in the TCA insoluble material at a concentration 23.3 uM.; type: functional; summary of the method: as §1
Leishmania donovani [30] = assay: Thymidine uptake and incorporation in Leishmania donovani promastigotes measured in the TCA insoluble material at a concentration 2.1 uM in the presence of sinefungin (0.026 uM).; type: functional; summary of the method: as §1
Leishmania donovani [31] = assay: Thymidine uptake and incorporation in Leishmania donovani promastigotes measured in the TCA soluble material at a concentration 2.1 uM.; type: functional; summary of the method: as §1
Leishmania donovani [32] = assay: Thymidine uptake and incorporation in Leishmania donovani promastigotes measured in the TCA insoluble material at a concentration 2.1 uM.; type: functional; summary of the method: as §1
Leishmania donovani [33] = assay: Thymidine uptake and incorporation in Leishmania donovani promastigotes measured in the TCA soluble material at a concentration 2.1 uM in the presence of sinefungin (0.026 uM).; type: functional; summary of the method: as §1
Leishmania donovani [34] = assay: as §2; type: ADME, organism-based; details: in vitro; summary of the method: as §3
Leishmania donovani [35] = assay: Cell growth of Leishmania donovani promastigotes measured at 48 hr of 0.26 uM sinefungin treatment before compound (156 uM) addition.; type: functional; summary of the method: as §4
Leishmania donovani [36] = assay: Cell growth of Leishmania donovani promastigotes measured at 0h of 0.26 uM sinefungin treatment before compound (156 uM) addition.; type: functional; summary of the method: as §4
Leishmania donovani [37] = assay: Cell growth of Leishmania donovani promastigotes measured at 24 hr of 0.26 uM sinefungin treatment before compound (156 uM) addition.; type: functional; summary of the method: as §4

Ki (Leishmania donovani [2]): 1120 µM | Ratio [3]: 23.3
SMILES: NCCC(CN)C[C@H]1OC(n2cnc3c(N)ncnc32)[C@H](O)[C@@H]1O (stereo partly specified)
Cell growth (Leishmania donovani [8]): 80% | Cell growth (Leishmania donovani [9]): 93%

Ki (Leishmania donovani [2]): 165 µM | Ratio [3]: 3
SMILES: Nc1ncnc2c1ncn2[C@@H]1O[C@H](CC(N)CCCC(=O)O)[C@@H](O)[C@H]1O (stereo in doubt; 3a)
Thymidine uptake (Leishmania donovani [10]): 1556483 c.p.m. (mg of protein)-1 | Thymidine uptake (Leishmania donovani [11]): 1459000 c.p.m. (mg of protein)-1 | Thymidine uptake (Leishmania donovani [12]): 1499100 c.p.m. (mg of protein)-1 | Thymidine uptake (Leishmania donovani [13]): 1772064 c.p.m. (mg of protein)-1

Ki (Leishmania donovani [2]): 446 µM | Ratio [3]: 8.3
SMILES: Nc1ncnc2c1ncn2[C@@H]1O[C@H](CC(N)CCCC(O)CO)[C@@H](O)[C@H]1O (stereo partly specified)
Cell growth (Leishmania donovani [19]): 92% | Thymidine uptake (Leishmania donovani [20]): 3148603 c.p.m. (mg of protein)-1 | Cell growth (Leishmania donovani [21]): 41% | Thymidine uptake (Leishmania donovani [22]): 1020493 c.p.m. (mg of protein)-1 | Cell growth (Leishmania donovani [23]): 59% | Cell growth (Leishmania donovani [24]): 100% | Thymidine uptake (Leishmania donovani [25]): 823954 c.p.m. (mg of protein)-1 | Thymidine uptake (Leishmania donovani [26]): 1230950 c.p.m. (mg of protein)-1 | Thymidine uptake (Leishmania donovani [27]): 3097327 c.p.m. (mg of protein)-1 | Thymidine uptake (Leishmania donovani [28]): 3391425 c.p.m. (mg of protein)-1 | Thymidine uptake (Leishmania donovani [29]): 4079585 c.p.m. (mg of protein)-1

Ki (Leishmania donovani [2]): 380 µM | Ratio [3]: 6.9
SMILES: Nc1ncnc2c1ncn2[C@@H]1O[C@H](CC(N)CCCC(=O)O)[C@@H](O)[C@H]1O (stereo in doubt; 3b)
Thymidine uptake (Leishmania donovani [30]): 1861835 c.p.m. (mg of protein)-1 | Thymidine uptake (Leishmania donovani [31]): 1161185 c.p.m. (mg of protein)-1 | Thymidine uptake (Leishmania donovani [32]): 3284127 c.p.m. (mg of protein)-1 | Thymidine uptake (Leishmania donovani [33]): 1973260 c.p.m. (mg of protein)-1

Ki (Leishmania donovani [2]): 7.2 µM | Ratio [3]: 0.13
SMILES: Nc1ncnc2c1ncn2[C@@H]1O[C@H](CSCC[C@H](N)C(=O)O)[C@@H](O)[C@H]1O [S-ADENOSYLHOMOCYSTEINE]

Further lines, the compound ahead of its results:

SMILES: C=CCCCC(N)C[C@H]1OC(n2cnc3c(N)ncnc32)[C@H](O)[C@@H]1O (stereo partly specified)
Thymidine uptake (Leishmania donovani [1]): 2880449 c.p.m. (mg of protein)-1 | Ki (Leishmania donovani [2]): 877 µM | Ratio [3]: 15.9 | Thymidine uptake (Leishmania donovani [4]): 1703083 c.p.m. (mg of protein)-1 | Cell growth (Leishmania donovani [5]): 65% | Cell growth (Leishmania donovani [6]): 41% | Cell growth (Leishmania donovani [7]): 97%

SMILES: Nc1ncnc2c1ncn2C1O[C@H](C[C@@H](N)CC[C@@H](N)C(=O)O)[C@@H](O)[C@H]1O (stereo partly specified)
Cell growth (Leishmania donovani [14]): 15% | Thymidine uptake (Leishmania donovani [15]): 956745 c.p.m. (mg of protein)-1 | Thymidine uptake (Leishmania donovani [16]): 1741329 c.p.m. (mg of protein)-1 | Thymidine uptake (Leishmania donovani [17]): 1583862 c.p.m. (mg of protein)-1 | Thymidine uptake (Leishmania donovani [18]): 2197110 c.p.m. (mg of protein)-1

SMILES: Nc1ncnc2c1ncn2[C@@H]1O[C@H](CC2CCNC2)[C@@H](O)[C@H]1O (stereo in doubt; 6b)
Ki (Leishmania donovani [2]): 140 µM | Ratio [3]: 2.9

SMILES: C[S+](CC[C@H](N)C(=O)[O-])C[C@H]1O[C@@H](n2cnc3c(N)ncnc32)[C@H](O)[C@@H]1O (stereo partly specified) [ADEMETIONINE]
Km (Leishmania donovani [34]): 55 µM

SMILES: Nc1ncnc2c1ncn2[C@@H]1O[C@H](CC2CCNC2)[C@@H](O)[C@H]1O (stereo in doubt; 6a)
Ki (Leishmania donovani [2]): 103 µM | Ratio [3]: 2.1 | Cell growth (Leishmania donovani [35]): 37% | Cell growth (Leishmania donovani [36]): 83% | Cell growth (Leishmania donovani [37]): 74%
